Values after ≈ are worked out from the molar mass of the structure shown.
Assays:
[1] = Solubility at pH 6.8; type: physicochemical; settings: buffer
[2] = Metabolic stability in human liver microsomes at 1 umol/L after 20 mins by HPLC assessed per mg of protein; type: ADME, Microsome; settings: read-out: Stability
Method in brief: (§1)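 Hepatic microsomes (0.2 mg/mL protein) were incubated at 37 °C for 0 and 20 min with an NADPH-generating system added at 10% of reaction volume. The system held 50 mmol/L MgCl₂, 50 mmol/L glucose-6-phosphate, 5 mmol/L β-NADP⁺ and 15 unit/mL G6PDH. Reactions were stopped with an equal volume of acetonitrile, run in duplicate. Parent disappearance was measured by HPLC-UV and expressed as %/min/mg.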

[3] = Metabolic stability in mouse liver microsomes at 1 umol/L after 20 mins by HPLC assessed per mg of protein; type: ADME, Microsome; settings: read-out: Stability; method in brief: as §1
[4] = Metabolic stability in rat liver microsomes at 1 umol/L after 20 mins by HPLC assessed per mg of protein; type: ADME, Microsome; settings: read-out: Stability; method in brief: as §1
[5] = target: T1, Diacylglycerol O-acyltransferase 1 (Mus musculus, UniProt Q9Z2A7); test: Inhibition of DGAT1 in mouse C2C12 cells assessed as suppression of [14C]triglyceride accumulation pretreated for 20 mins before [14C]oleic acid challenge measured after 20 mins by TLC analysis; type: cell-based
T1 sequence (Q9Z2A7 whole entry): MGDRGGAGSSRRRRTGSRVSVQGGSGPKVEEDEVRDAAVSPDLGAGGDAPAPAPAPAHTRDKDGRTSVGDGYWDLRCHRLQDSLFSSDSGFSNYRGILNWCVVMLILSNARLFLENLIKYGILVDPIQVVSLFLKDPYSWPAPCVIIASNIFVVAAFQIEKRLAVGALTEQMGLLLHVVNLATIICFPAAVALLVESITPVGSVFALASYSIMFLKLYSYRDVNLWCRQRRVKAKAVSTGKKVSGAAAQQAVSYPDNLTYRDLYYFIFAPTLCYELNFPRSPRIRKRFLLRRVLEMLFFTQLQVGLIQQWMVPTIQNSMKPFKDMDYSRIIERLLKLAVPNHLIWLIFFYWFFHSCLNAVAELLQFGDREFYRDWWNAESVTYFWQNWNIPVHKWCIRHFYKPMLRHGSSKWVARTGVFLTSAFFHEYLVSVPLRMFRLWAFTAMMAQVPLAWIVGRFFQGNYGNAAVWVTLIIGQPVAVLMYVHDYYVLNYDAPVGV
Method in brief: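 C2C12 cell suspension (10⁶ cells/mL final) was preincubated with serial compound dilutions at 37 °C for 20 min. [¹⁴C]-oleic acid substrate was then added with 0.001% fatty-acid-free BSA, 0.2% ethanol and 0.1% DMSO final. After 20 min at 37 °C, reactions were stopped with chloroform/methanol (1:2). Chloroform-phase lipids were separated by TLC (hexane/ether/ethyl acetate/acetic acid 255:30:15:0.6).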

[6] = target: T2, Diacylglycerol O-acyltransferase 1 (Homo sapiens, UniProt O75907); test: Inhibition of human DGAT1 expressed in baculovirus infected Sf9 cells using [14C]oleoyl-CoA after 15 mins by TLC analysis
T2 sequence (O75907 whole entry): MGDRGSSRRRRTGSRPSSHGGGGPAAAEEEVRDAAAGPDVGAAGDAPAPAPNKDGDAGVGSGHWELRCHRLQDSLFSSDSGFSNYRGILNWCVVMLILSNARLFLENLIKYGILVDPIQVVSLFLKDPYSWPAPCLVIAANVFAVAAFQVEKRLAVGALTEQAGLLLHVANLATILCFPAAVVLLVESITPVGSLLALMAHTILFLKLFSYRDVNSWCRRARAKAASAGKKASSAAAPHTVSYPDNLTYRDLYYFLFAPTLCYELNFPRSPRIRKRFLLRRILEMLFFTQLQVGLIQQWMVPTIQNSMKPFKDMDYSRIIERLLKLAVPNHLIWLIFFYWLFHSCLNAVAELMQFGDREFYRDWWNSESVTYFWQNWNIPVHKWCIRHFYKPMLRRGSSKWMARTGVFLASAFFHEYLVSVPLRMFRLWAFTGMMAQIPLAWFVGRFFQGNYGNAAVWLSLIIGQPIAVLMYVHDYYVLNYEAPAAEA

Mus musculus [7] = test: Antiobesity activity in C57BL/6 mouse assessed as reduction in perirenal white adipose tissue weight at 3 mg/kg, po BID for 4 weeks; type: functional; design: scale not given: the % may be the effect or the level left
Method in brief: (§2)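 C57BL/6 mice fed a high-fat diet were dosed orally b.i.d. at 3 mg/kg as a 0.5% MC suspension for four weeks. Endpoints were body weight gain, total food intake, and mesenteric, perirenal and subcutaneous white adipose tissue weights.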

Mus musculus [8] = test: Toxicity in C57BL/6 mouse assessed as effect on total food intake at 3 mg/kg, po BID for 4 weeks; type: organism-based; design: dose 3 mg/kg, route oral; settings: in vivo, 672 h; method in brief: as §2
Mus musculus [9] = test: Antiobesity activity in C57BL/6 mouse assessed as reduction in subcutaneous white adipose tissue weight at 3 mg/kg, po BID for 4 weeks; type: functional; design: scale not given: the % may be the effect or the level left; method in brief: as §2
Mus musculus [10] = test: Antiobesity activity in C57BL/6 mouse assessed as reduction in mesenteric white adipose tissue weight at 3 mg/kg, po BID for 4 weeks; type: functional; design: scale not given: the % may be the effect or the level left; method in brief: as §2
Mus musculus [11] = test: Antiobesity activity in C57BL/6 mouse assessed as reduction in body weight gain at 3 mg/kg, po BID for 4 weeks; type: functional; design: scale not given: the % may be the effect or the level left; method in brief: as §2

SMILES	remaining at 20 min, 1 µM [2]	remaining at 20 min, 1 µM [3]	remaining at 20 min, 1 µM [4]	IC50 [5]	other results
CCOc1cc(C)c(C(=O)CCC(=O)Nc2nc(-c3ccccc3)c(Cc3ccccc3)s2)cc1OCC	13%	16%	11%	–	solubility [1]: 0.08 µg/mL (≈ 0.151 µM)
CCOc1ccc(C(=O)NCCNC(=O)c2nc(-c3ccccc3)c(Cc3ccccc3)s2)cc1	10%	17%	14%	–	solubility [1]: < 0.05 µg/mL
O=C(NCCNC(=O)c1cn(-c2ccccc2)nc1C(F)(F)F)c1ccc(Cl)cn1	4.8%	1.8%	2.6%	1200 nM	–
O=C(NCCNC(=O)c1cn(-c2ccccc2)nc1C(F)(F)F)c1ccc(Cl)nc1	2.2%	0%	1.1%	370 nM	–
CCOc1ccc(C(=O)NCCNC(=O)c2cn(-c3ccccn3)nc2C(F)(F)F)cc1	14%	7%	10%	91 nM	–
CCOc1ccc(C(=O)NCCNC(=O)c2cn(-c3ccccc3O)nc2C(F)(F)F)cc1	5.7%	0.5%	18%	610 nM	–
CCOc1ccc(C(=O)NCCNC(=O)c2nn(-c3ccccc3)cc2C)cc1	12%	14%	12%	1200 nM	–
CCOc1ccc(C(=O)NCCNC(=O)c2cn(-c3ccccc3)nc2C(F)(F)F)cn1	5.1%	2.5%	3.4%	87 nM	–
CCOc1ccc(C(=O)NCCNC(=O)c2cn(-c3cccnc3)nc2C(F)(F)F)cc1	–	–	–	3400 nM	–
CCOc1ccc(C(=O)NCCNC(=O)c2cn(-c3ccncc3)nc2C(F)(F)F)cc1	–	–	–	> 10000 nM	–
CCOc1ccc(C(=O)NCCNC(=O)c2cn(-c3cccc(OCC)c3)nc2C(F)(F)F)cc1	7.4%	6.5%	7.1%	600 nM	–
CCOc1ccc(C(=O)NCCNC(=O)c2cn(-c3ccccc3)nc2C(F)(F)F)cc1	9%	7%	6.5%	77 nM	solubility [1]: 1.1 µg/mL (≈ 2.46 µM)
CCOc1ccc(C(=O)NCCNC(=O)c2cn(-c3ccccc3)nc2C)cc1	5%	2.5%	5.8%	260 nM	–
CCOc1ccc(C(=O)N[C@H](CO)CNC(=O)c2cn(-c3ccccc3)nc2C(F)(F)F)cc1	–	–	–	–	IC50 [6]: > 10000 nM
CCOc1ccc(C(=O)N[C@@H](CO)CNC(=O)c2cn(-c3ccccc3)nc2C(F)(F)F)cc1	–	–	–	–	IC50 [6]: > 10000 nM
CCOc1ccc(C(=O)NC[C@@H](CO)NC(=O)c2cn(-c3ccccc3)nc2C(F)(F)F)cc1	–	–	–	–	IC50 [6]: > 10000 nM
O=C(NCCNC(=O)c1cn(-c2ccccc2)nc1C(F)(F)F)c1ccc(-n2cccn2)cc1	5.9%	3.5%	6.5%	400 nM	–
CCOc1cccc(C(=O)NCCNC(=O)c2cn(-c3ccccc3)nc2C(F)(F)F)c1	14%	19%	8.3%	5100 nM	–
CCOc1ccc(C(=O)NC[C@H](CO)NC(=O)c2cn(-c3ccccc3)nc2C(F)(F)F)cc1	–	–	–	–	IC50 [6]: > 10000 nM
CCOc1ccc(C(=O)NCCNC(=O)c2cn(Cc3ccccc3)nc2C(F)(F)F)cc1	5.5%	7.5%	18%	–	–
CCOc1ccc(C(=O)NCCNC(=O)c2cn(-c3ccc(Cl)cc3)nc2C(F)(F)F)cc1	4.5%	3.4%	7.2%	1500 nM	–
CCOc1ccc(C(=O)NCCNC(=O)c2cn(C3CCCCC3)nc2C(F)(F)F)cc1	8.7%	7.8%	11%	650 nM	–
CCOc1ccc(C(=O)NCCNC(=O)c2cn(-c3ccc(OCC)cc3)nc2C(F)(F)F)cc1	7.5%	14%	8.7%	380 nM	–
O=C(NCCNC(=O)c1cn(-c2ccccc2)nc1C(F)(F)F)c1ccc(OCC(F)(F)F)nc1	2.1%	0%	0.4%	44 nM	Activity (Mus musculus [7]): -12%; Activity (Mus musculus [8]): Non-toxic; Activity (Mus musculus [9]): -2.8%; Activity (Mus musculus [10]): -25%; Activity (Mus musculus [11]): -75%

Reference: ChEMBL document CHEMBL1156325, “Novel acyl coenzyme A (CoA): diacylglycerol acyltransferase-1 inhibitors: synthesis and biological activities of diacylethylenediamine derivatives” (Bioorg Med Chem, 2010)
